Results reported in ChEMBL document CHEMBL2331458, “Examination of the mode of action of the almiramide family of natural products against the kinetoplastid parasite Trypanosoma brucei” (J Nat Prod, 2013).
Calls of active or inactive are those of the source. No cut-off for these calls is given here. Starred links: 1 amine or outer side, 2 acyl side, 3 side chain; linkers in the order of their positions; H or OH if unused. Non-standard residues stand in square brackets, D forms with d. Residues, ends and D or L forms follow the SMILES beside them. *: point of attachment. BODIPY(FL) = CC1=CC(C)=[N+]2C1=Cc1ccc(CCC(=O)*)n1[B-]2(F)F; Ethylenediamine = C(CN[*:2])N[*:1]; NMeF = CN[C@@H](Cc1ccccc1)C(=O)O; X1 = CN(CCCCCCCCC(=O)[*:2])[*:1]; Oct(7)enoyl = C=CCCCCCC(=O)*; NMeV = CN[C@H](C(=O)O)C(C)C; NMeA = CN[C@@H](C)C(=O)O

Experiments:
[1] = system: Trypanosoma brucei brucei; assay: Antiparasitic activity against Trypanosoma brucei brucei 427-221 assessed as growth inhibition up to 3.1 uM after 48 hrs by cellTiter-Glo assay; assay type: functional, organism-based
Method in brief: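 T. b. brucei 427-221 bloodstream forms, grown in HMI-9 with 10% FBS and 10% Serum Plus at 37 °C, 5% CO2. Seeded at 2×10^4/mL with DMSO-serially diluted compound (1% DMSO final) for 48 h. Thimerosal 2 µM final served as positive control. Viability read by CellTiter-Glo ATP luminescence; % inhibition normalized to controls, IC50 by curve fit.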

[2] = Drug uptake in 120 hrs post fertilized zebrafish embryo intestinal tract at 1 to 270 uM after 3 hrs by confocal microscopic analysis; assay type: ADME, Danio rerio; conditions: in vivo
Method in brief: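 Zebrafish embryos at 48 and 120 h post fertilization were incubated with fluorescent probe or fluorophore control in methylene blue-free egg water at 270, 90, 30 and 0 µM, three embryos per treatment. Localization was imaged by confocal microscopy after 3 h.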

[3] = system: Trypanosoma brucei brucei; assay: Binding affinity to Trypanosoma brucei brucei 427-221 GIM5 at 50 uM by […] staining method
Method in brief: (§1)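 Procyclic trypanosomes spread on glass, dried, fixed in 70% EtOH, then permeabilized in PBS/0.2% Triton for 20 min and blocked in PBS/0.5% gelatin. Anti-aldolase (1:500, 1 h) marked glycosomes. Cells were then stained 1 h with probe (5 or 50 µM) plus Alexa 594 anti-rabbit and 100 ng/mL DAPI. Imaged by epifluorescence at 100× oil.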

[4] = Drug uptake in Trypanosoma brucei brucei 427-221 cytosol at 5 uM after 1 hr by DAPI staining method; assay type: ADME; method in brief: as §1
[5] = system: Trypanosoma brucei brucei; assay: Binding affinity to Trypanosoma brucei brucei 427-221 PEX11 at 50 uM by […] staining method; method in brief: as §1
[6] = Drug uptake in Trypanosoma brucei brucei 427-221 nucleus at 5 uM after 1 hr by DAPI staining method; assay type: ADME; method in brief: as §1
[7] = system: Trypanosoma brucei brucei; assay: Binding affinity to Trypanosoma brucei brucei 427-221 kinetoplast DNA at 5 uM after 1 hr by DAPI staining method; method in brief: as §1

For `C=CCCCCCC(=O)N(C)[C@H](C(=O)N(C)[C@H](C(=O)N(C)[C@H](C(=O)N(C)[C@@H](C)C(=O)N(C)[C@@H](Cc1ccccc1)C(=O)N(C)CCCCCCCCC(=O)NCCNC(=O)CCC1=[N+]2C(=Cc3c(C)cc(C)n3[B-]2(F)F)C=C1)C(C)C)C(C)C)C(C)C` ({Oct(7)enoyl}-[NMeV][NMeV][NMeV][NMeA][NMeF][X1]-{Ethylenediamine-BODIPY(FL)}), the Activity [1] was “Active”, the Drug uptake [2] was “Not Active” and the Activity [3] was “Active”. The Drug uptake [4] was “Active”, the Activity [5] was “Active” and the Drug uptake [6] was “Not Active”. The Activity [7] was “inactive”.
